# Test results as given in ChEMBL document CHEMBL3244103, “Modifications of primiaquine as antimalarials. 2. 5-Phenylthio and 5-anilino derivatives of primaquine” (J Med Chem, 1978).
# The source made the active and inactive calls. No cut-off for these calls is given here.
# How the values were obtained:
# Plasmodium cynomolgi [1] = experiment: Antimalarial activity against Plasmodium cynomolgi infected in rhesus monkey at 10 mg/kg; type: functional, organism-based; parameters: dose 10 mg/kg
# How it was run: (§1)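 Radical curative test in rhesus monkeys infected with P. cynomolgi, with compounds given at 0.5, 1 or 10 mg/kg. The read-out is either cures per number of animals treated or the day of relapse for animals not cured.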
# Mus musculus = species: Mus musculus; experiment: Toxicity in mouse; settings: in vivo
# Plasmodium berghei = experiment: Antimalarial activity against Plasmodium berghei infected in mouse at 320 to 640 mg/kg
# Plasmodium cynomolgi [2] = experiment: Antimalarial activity against Plasmodium cynomolgi infected in rhesus monkey at 1 mg/kg; type: functional, organism-based; parameters: dose 1 mg/kg; how it was run: as §1
# Plasmodium cynomolgi [3] = experiment: Antimalarial activity against Plasmodium cynomolgi infected in rhesus monkey at 0.5 mg/kg; type: functional, organism-based; parameters: dose 0.5 mg/kg; how it was run: as §1
# Rhesus monkey = experiment: Toxicity in rhesus monkey at 160 mg/kg; type: organism-based, Macaca mulatta; parameters: dose 160 mg/kg; settings: in vivo
Compound,Activity (Plasmodium cynomolgi [1]),also measured
COc1cc(NC(C)CCCN)c2ncccc2c1Sc1ccc(Cl)c(Cl)c1 (stereo unspecified),Active,–
COc1ccc(Sc2c(OC)cc(NC(C)CCCN)c3ncccc23)cc1.O=C(O)CC(O)(CC(=O)O)C(=O)O (stereo unspecified),–,Activity (Mus musculus): Non-toxic; Activity (Plasmodium berghei): Active
COc1cc(NC(C)CCCN)c2ncccc2c1Sc1cccc(Cl)c1 (stereo unspecified),Active,–
COc1cc(NC(C)CCCN)c2ncccc2c1Sc1ccc2ccccc2c1 (stereo unspecified),Active,–
COc1cc(NC(C)CCCN)c2ncccc2c1Sc1cccc(C(F)(F)F)c1 (stereo unspecified),–,Activity (Plasmodium cynomolgi [2]): Active
COc1cc(NC(C)CCCN)c2ncccc2c1Sc1cc(Cl)ccc1Cl (stereo unspecified),Active,–
COc1cc(NC(C)CCCN)c2ncccc2c1Sc1ccccc1Cl (stereo unspecified),Active,–
COc1cc(NC(C)CCCN)c2ncccc2c1Sc1ccc(Cl)cc1 (stereo unspecified),Active,Activity (Plasmodium cynomolgi [3]): inactive
COc1cc(NC(C)CCCN)c2ncccc2c1.O=P(O)(O)O.O=P(O)(O)O (stereo unspecified) [PRIMAQUINE PHOSPHATE],–,Activity (Rhesus monkey): Toxic
